Here are results for three compounds from ChEMBL document CHEMBL1124476, “1-(2-aminoethyl)-6-aryl-4H- [1,2,4]triazolo[4,3-a][1,4]benzodiazepines with diuretic and natriuretic activity” (J Med Chem, 1989).

The nature of series [1]: Diuretic activity at 40 mg/kg (screening dose-55.2 umol/kg) in […] in a two stage experiment; T/C1.2 = urine vol of treated rats / urine vol of control rats. It is filed as functional. In a few lines:
(§1)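 40 mg/kg given by gavage in 25 mL/kg 0.9% saline with 0.5% (carboxymethyl)cellulose. Four rats per agent, two per metabolism cage; 20 controls; 5 h urine. T/C = treated/control urine volume. Stage-1 T/C of 1.66 or more leads to stage 2; product T/C1·T/C2 of 3.34 or more counts as active.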

Series [2] can be described thus: Diuretic activity at 40 mg/kg (screening dose-55.2 umol/kg) in […] in a one stage experiment; T/C = urine vol of treated rats / urine vol of control rats. It is filed as functional. In a few lines:
as §1

In series [3] the test system is Rattus norvegicus. Kind of series: Mean excretion of chloride in conscious rats at a dose of 3.0 mg/kg given orally. It is filed as ADME, organism-based. The arrangement: dose 3 mg/kg, route oral. To be noted: in vivo, po. An outline of the steps: (§2)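 Secondary dose-response in male Sprague-Dawley rats (~160 g), fasted and hydrated as in the primary screen. Oral gavage at 0.3-100 mg/kg in 25 mL/kg saline/0.5% CMC, three cages of two rats per dose. Urine collected 5 h; Na, K, Cl, HCO3 measured. Values are mean excretion (mequiv), compared with controls at P < 0.05.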

The species entered for series [4] is Rattus norvegicus. Kind of series: […]. In kind it is ADME, organism-based, Urine. Details: dose 10 mg/kg, route oral. Particulars: in vivo, po, 10 mg/kg. An outline of the steps: (§3)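 Male Sprague-Dawley rats, about 160 g, fasted 24 h and water withheld 1 1/2 h beforehand; food and water withheld during the test. Dosing by gavage with 25 mL/kg 0.9% saline containing 0.5% (carboxymethyl)cellulose, agent dissolved or suspended. Three cages of two rats each per dose, held in metabolism cages. Urine collected over 5 h. Volume given in mL, Na+ in mequiv. Significance versus control at P < 0.05.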

Series [5] has as its system Rattus norvegicus. In words: Mean excretion of potassium in conscious rats at a dose of 100 mg/kg given orally. In kind it is ADME, organism-based. The arrangement: dose 100 mg/kg, route oral. Particulars: in vivo, po. An outline of the steps: as §2
Series [6] relates to Rattus norvegicus. Kind of series: Mean excretion of […] in conscious rats at a dose of 1.0 mg/kg given orally. To be noted: in vivo, po. In kind it is ADME, organism-based. Details: dose 1 mg/kg, route oral. An outline of the steps:
as §3

Series [7] deals with Rattus norvegicus. Kind of series: Mean excretion of sodium in conscious rats at a dose of 0.3 mg/kg given orally. In kind it is ADME, organism-based. Details: dose 0.3 mg/kg, route oral. Particulars: in vivo, po. An outline of the steps:
as §3

In series [8] the test system is Rattus norvegicus. In words: Mean excretion of potassium in conscious rats at a dose of 30 mg/kg given orally. In kind it is ADME, organism-based. The arrangement: dose 30 mg/kg, route oral. To be noted: in vivo, po. In a few lines:
as §2

The test system of series [9] is Rattus norvegicus. Kind of series: Mean excretion of potassium in conscious rats at a dose of 0.3 mg/kg given orally. In kind it is ADME, organism-based. Details: dose 0.3 mg/kg, route oral. Particulars: in vivo, po. An outline of the steps:
as §2

The species entered for series [10] is Rattus norvegicus. Kind of series: […]. It is filed as ADME, organism-based, Urine. The arrangement: dose 3 mg/kg, route oral. Particulars: in vivo, po, 3 mg/kg. In a few lines: as §3
For series [11], the system named is Rattus norvegicus. Kind of series: Mean excretion of sodium in conscious rats at a dose of 100 mg/kg given orally. In kind it is ADME, organism-based. Details: dose 100 mg/kg, route oral. To be noted: in vivo, po. An outline of the steps: as §3
Series [12] relates to Rattus norvegicus. Kind of series: Mean excretion of chloride in conscious rats at a dose of 1.0 mg/kg given orally. The arrangement: dose 1 mg/kg, route oral. It is filed as ADME, organism-based. To be noted: in vivo, po. In a few lines: as §2
Series [13] is filed under the species Rattus norvegicus. Kind of series: […]. Particulars: in vivo, po, 30 mg/kg. It is filed as ADME, organism-based, Urine. Details: dose 30 mg/kg, route oral. In a few lines:
as §3

The nature of series [14]: Diuretic activity at 40 mg/kg (screening dose-84.7 umol/kg) in […] in a one stage experiment; T/C = urine vol of treated rats / urine vol of control rats. In kind it is functional. An outline of the steps: as §1
Series [15] concerns Rattus norvegicus. Kind of series: Mean excretion of potassium in conscious rats at a dose of 3.0 mg/kg given orally. It is filed as ADME, organism-based. To be noted: in vivo, po. The arrangement: dose 3 mg/kg, route oral. An outline of the steps:
as §2

Series [16] relates to Rattus norvegicus. Kind of series: Mean excretion of potassium in conscious rats at a dose of 1.0 mg/kg given orally. The arrangement: dose 1 mg/kg, route oral. Particulars: in vivo, po. In kind it is ADME, organism-based. In a few lines:
as §2

For series [17], the system named is Rattus norvegicus. Kind of series: Mean excretion of chloride in conscious rats at a dose of 10 mg/kg given orally. The arrangement: dose 10 mg/kg, route oral. It is filed as ADME, organism-based. To be noted: in vivo, po. In a few lines:
as §2

The species entered for series [18] is Rattus norvegicus. Kind of series: […]. Particulars: in vivo, po, 0.3 mg/kg. The arrangement: dose 0.3 mg/kg, route oral. In kind it is ADME, organism-based, Urine. An outline of the steps:
(§4)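 Dose-response test in male Sprague-Dawley rats of about 160 g, fasted 24 h, with water withheld 1½ h before and during the test. Each rat got a single gavage of 25 mL/kg 0.9% saline with 0.5% carboxymethylcellulose carrying the agent (0.3–100 mg/kg range). Rats were housed two per metabolism cage, and urine was collected for 5 h. Mean urine volume (mL) was compared with controls (P < 0.05).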

The subject of series [19] is Rattus norvegicus. Kind of series: Mean excretion of potassium in conscious rats at a dose of 10 mg/kg given orally. It is filed as ADME, organism-based. Details: dose 10 mg/kg, route oral. Particulars: in vivo, po. In a few lines:
as §2

The test system of series [20] is Rattus norvegicus. In words: Mean excretion of sodium in conscious rats at a dose of 3.0 mg/kg given orally. It is filed as ADME, organism-based. Details: dose 3 mg/kg, route oral. To be noted: in vivo, po. In a few lines:
as §3

The species named for series [21] is Rattus norvegicus. Kind of series: […]. It is filed as ADME, organism-based, Urine. Details: dose 1 mg/kg, route oral. Particulars: in vivo, po, 1 mg/kg. An outline of the steps:
as §4

Series [22] can be described thus: Diuretic activity at 40 mg/kg (screening dose-90.5 uM/Kg) in […] in a two stage experiment; T/C1.2 = urine vol of treated rats / urine vol of control rats. It is filed as functional. In a few lines:
as §1

Series [23] concerns Rattus norvegicus. In words: Mean excretion of Cl- in conscious rats at a dose of 0.3 mg/kg given orally. It is filed as ADME, organism-based, Urine. The arrangement: dose 0.3 mg/kg, route oral. To be noted: in vivo, po. In a few lines:
as §4

Series [24] concerns Rattus norvegicus. In words: Mean excretion of chloride in conscious rats at a dose of 30 mg/kg given orally. To be noted: in vivo, po. The arrangement: dose 30 mg/kg, route oral. In kind it is ADME, organism-based. In a few lines: as §2
For series [25], the species on record is Rattus norvegicus. Kind of series: […]. It is filed as ADME, organism-based, Urine. Details: dose 100 mg/kg, route oral. Particulars: in vivo, po, 100 mg/kg. An outline of the steps:
as §3

The subject of series [26] is Rattus norvegicus. In words: Mean excretion of sodium in conscious rats at a dose of 30 mg/kg given orally. In kind it is ADME, organism-based. Details: dose 30 mg/kg, route oral. Particulars: in vivo, po. An outline of the steps: as §3
In series [27] the test system is Rattus norvegicus. Kind of series: Mean excretion of chloride in conscious rats at a dose of 100 mg/kg given orally. To be noted: in vivo, po. In kind it is ADME, organism-based. Details: dose 100 mg/kg, route oral. An outline of the steps:
as §2

In series [28] the test system is Rattus norvegicus. In words: Mean excretion of sodium in conscious rats at a dose of 10 mg/kg given orally. It is filed as ADME, organism-based. The arrangement: dose 10 mg/kg, route oral. To be noted: in vivo, po. An outline of the steps:
as §3

The test system of series [29] is Canis familiaris. Kind of series: Effect of compound on glomerular filtration rate before infusion with 10 mg/kg/hr fose into renal artery of anesthetized dogs. Particulars: dog, in vivo. It is filed as ADME, organism-based, Canis lupus familiaris. In a few lines:
(§5)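 Anesthetized dogs; drug added to saline pumped at 0.3 mL/min through a needle into one renal artery, contralateral kidney as control. 10 mg/kg per h, with 30-60 min stabilization first. Urine volume and GFR (inulin clearance) taken before and after infusion; means ± SEM in mL/min, N = 5, P < 0.05.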

Series [30] can be described thus: Diuretic activity at 40 mg/kg (screening dose-90.5 umol/kg) in […] in a two stage experiment; T/C1.2 = urine vol of treated rats / urine vol of control rats. It is filed as functional. An outline of the steps: as §1
The test system of series [31] is Canis familiaris. Kind of series: Effect of compound on urinary volume before infusion with 10 mg/kg/hr fose into renal artery of anesthetized dogs. It is filed as ADME, organism-based, Canis lupus familiaris, Urine. Particulars: dog, in vivo. In a few lines:
as §5

Series [32] in a line: Diuretic activity at 40 mg/kg (screening dose-90.5 umol/kg) in […] in a one stage experiment; T/C = urine vol of treated rats / urine vol of control rats. In kind it is functional. An outline of the steps:
as §1

The subject of series [33] is Canis familiaris. Kind of series: Effect of compound on glomerular filtration rate after infusion with 10 mg/kg/hr fose into renal artery of anesthetized dogs. It is filed as ADME, organism-based, Canis lupus familiaris. To be noted: dog, in vivo. In a few lines:
as §5

Series [34] relates to Canis familiaris. Kind of series: Effect of compound on urinary volume after infusion with 10 mg/kg/hr fose into renal artery of anesthetized dogs. Particulars: dog, in vivo. It is filed as ADME, organism-based, Canis lupus familiaris, Urine. An outline of the steps: as §5

Structures are written as SMILES.

For `CN(C)CCc1nnc2n1-c1ccc(Cl)cc1C(c1ccccc1)=NC2`, in series [1], the “T/C 1.2” value is given as 3.04. In addition, the “T/C 1” value in series [2] was 1.66.
With `COc1cccc(C(CN(C)C)c2nnc3n2-c2ccc(Cl)cc2C(c2ccccc2)=NC3)c1` (stereo not drawn), the “Mean excretion of Cl-” value in series [3] is recorded as 0.78 m equiv; in [12], 0.72 m equiv; in [17], 1.11 m equiv; in [23], 0.59 m equiv; in series [24] it was 1.99 m equiv; in series [27], 1.8 m equiv. Further, the Mean urine volume in series [4] worked out at 5.99 mL; in [10], 4.29 mL; in series [13], 12.21 mL; in series [18] it was 3.37 mL; in series [21] it was 3.74 mL; in series [25] it was 12.03 mL. The “Mean excretion of K+” value came to 0.3 m equiv in series [5]; 0.24 m equiv in [8]; 0.22 m equiv in series [9]; 0.17 m equiv in series [15]; 0.21 m equiv in series [16]; 0.17 m equiv in series [19]. In addition, the “Mean excretion of Na+” value in series [6] was determined as 0.64 m equiv; in series [7] it was 0.52 m equiv; in [11], 1.76 m equiv; in [20], 0.79 m equiv; in [26], 1.99 m equiv; in series [28] it was 1.13 m equiv. In addition, the “T/C 1” value in [14] came to 3.18. The “T/C 1.2” value in [22] turned out to be 7.31.
In the case of `CN(C)CC(c1ccccc1)c1nnc2n1-c1ccc(Cl)cc1C(c1ccccc1)=NC2` (stereo not drawn), the “Mean excretion of Cl-” value in [3] amounted to 0.89 m equiv; in [12], 0.81 m equiv; in series [17], 1.16 m equiv; in [23], 0.73 m equiv; in series [24], 1.72 m equiv; in series [27] it was 1.26 m equiv. For the same compound, the Mean urine volume is 6.7 mL in series [4]; 5.36 mL in [10]; 12 mL in [13]; 4.15 mL in [18]; 4.47 mL in [21]; 9.54 mL in series [25]. The “Mean excretion of K+” value in series [5] is on record as 0.27 m equiv; in series [8] it was 0.27 m equiv; in [9], 0.25 m equiv; in [15], 0.22 m equiv; in [16] it was 0.25 m equiv; in [19], 0.22 m equiv. The GFR was 23 mL/min in series [29] and 18 mL/min in series [33]. The “T/C 1.2” value in [30] was 5.27. Also, the “Mean excretion of Na+” value came to 0.81 m equiv in series [6]; 0.74 m equiv in series [7]; 1.51 m equiv in [11]; 0.82 m equiv in series [20]; 1.8 m equiv in series [26]; 1.15 m equiv in [28]. The Urinary volume in [31] stood at 0.2 mL/min; in [34], 0.9 mL/min. For the same compound, the “T/C 1” value in [32] is on record as 2.1.
